In ChEMBL document CHEMBL1153506, “Design, synthesis, and discovery of novel non-peptide inhibitor of Caspase-3 using ligand based and structure based virtual screening approach” (Bioorg Med Chem, 2009) one finds Activity and IC50 data, which are given here for three compounds.

pIC50: −log10 of the molar value. Activity calls are given as the source filed them. The rule behind the calls is not given here.

Test [1] concerns SK-N-SH. Nature of the test: Induction of apoptosis in human SK-N-SH cells at 0.5 to 5 uM by fluorescence assay. It counts as functional, cell-based. A digest of the protocol: (§1)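 Human SK-N-SH neuroblastoma cells exposed to the test agent at 0.5–5 µM. Apoptosis was read as caspase-3 activity by fluorescence intensity, scanned around 420–430 nm. Values are slopes averaged from 5 experiments, each run in duplicate.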

Test [2] relates to SK-N-SH. Description: Induction of apoptosis in human SK-N-SH cells assessed as caspase 3 activity at 1 uM by fluorescence assay. It is filed as functional, cell-based. A digest of the protocol:
as §1

Test [3] relates to SK-N-SH. Nature of the test: Induction of apoptosis in human SK-N-SH cells assessed as caspase 3 activity at 5 uM by fluorescence assay. It counts as functional, cell-based. A digest of the protocol:
as §1

Test [4] has as its target T1, Caspase-3 (Homo sapiens) (UniProt P42574).
T1 sequence (whole entry): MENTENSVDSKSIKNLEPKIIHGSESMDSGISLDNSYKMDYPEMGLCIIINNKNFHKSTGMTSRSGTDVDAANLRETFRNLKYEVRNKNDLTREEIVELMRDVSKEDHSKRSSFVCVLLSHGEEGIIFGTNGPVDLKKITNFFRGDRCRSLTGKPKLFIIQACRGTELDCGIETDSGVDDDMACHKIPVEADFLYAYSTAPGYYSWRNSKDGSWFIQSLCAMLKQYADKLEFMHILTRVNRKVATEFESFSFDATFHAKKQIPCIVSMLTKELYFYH
Nature of the test: Inhibition of caspase 3 in human SK-N-SH cells assessed as accumulation of fluorogenic 7-amino-4-methyl coumarin at 5 mM by fluorometric assay. It counts as cell-based. In outline:
(§2)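 Kit-based caspase-3 cleavage assay, using doxorubicin-induced apoptotic SK-N-SH cell extracts as the caspase source. The inhibitor was dissolved in DMSO and serially diluted to working concentrations, and a standard inhibitor served as control. Fluorescence was recorded across 420–460 nm, and decreases in intensity were expressed relative to apoptotic control extracts.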

Test [5] has as its target T1, Caspase-3 (Homo sapiens). Nature of the test: Inhibition of caspase 3 in human SK-N-SH cells assessed as decrease in fluorescence intensity-associated with accumulation of fluorogenic 7-amino-4-methyl coumarin at 5 mM by fluorometric assay relative to control. Also noted: scale not given: the % may be the effect or the level left. It counts as cell-based. In outline:
as §2

Test [6] deals with T1, Caspase-3 (Homo sapiens). Description: Inhibition of caspase 3 in human SK-N-SH cells assessed as accumulation of fluorogenic 7-amino-4-methyl coumarin at 50 uM by fluorometric assay. It is filed as cell-based. A digest of the protocol: as §2
The target in test [7] is T2, Caspase-7 (Homo sapiens) (UniProt P55210).
T2 sequence (whole entry): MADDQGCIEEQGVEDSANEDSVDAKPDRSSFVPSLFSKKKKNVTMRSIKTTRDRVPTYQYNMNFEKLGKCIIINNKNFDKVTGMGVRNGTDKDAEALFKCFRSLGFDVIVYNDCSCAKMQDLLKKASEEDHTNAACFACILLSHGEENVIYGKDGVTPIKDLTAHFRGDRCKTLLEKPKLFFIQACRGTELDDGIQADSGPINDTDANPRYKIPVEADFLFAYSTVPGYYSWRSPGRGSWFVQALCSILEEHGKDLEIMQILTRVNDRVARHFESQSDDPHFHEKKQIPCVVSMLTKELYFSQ
Nature of the test: Inhibition of caspase 7 in human SK-N-SH cells assessed as accumulation of fluorogenic 7-amino-4-methyl coumarin by fluorometric assay. It counts as cell-based.

Test [8] addresses T1, Caspase-3 (Homo sapiens). Description: Inhibition of caspase 3 in human SK-N-SH cells assessed as accumulation of fluorogenic 7-amino-4-methyl coumarin at 0.5 uM by fluorometric assay. It counts as cell-based. A digest of the protocol: as §2
Test [9] relates to SK-N-SH. Nature of the test: Inhibition of apoptosis in human SK-N-SH cells assessed as maximum fluorescence intensity at 440 nm treated at 0.5 uM by fluorescence assay. It is filed as functional, cell-based. In outline:
as §2

Test [10] deals with T1, Caspase-3 (Homo sapiens). Nature of the test: Inhibition of caspase 3 in human SK-N-SH cells assessed as accumulation of fluorogenic 7-amino-4-methyl coumarin at 10 uM by fluorometric assay. It counts as cell-based. In outline: as §2
Test [11] has as its target T1, Caspase-3 (Homo sapiens). Description: Inhibition of caspase 3 in human SK-N-SH cells assessed as accumulation of fluorogenic 7-amino-4-methyl coumarin at 1 mM by fluorometric assay. It counts as cell-based. A digest of the protocol:
as §2

Test [12] has as its target T1, Caspase-3 (Homo sapiens). Nature of the test: Inhibition of caspase 3 in human SK-N-SH cells assessed as accumulation of fluorogenic 7-amino-4-methyl coumarin at 100 uM by fluorometric assay. It is filed as cell-based. In outline: as §2
The target of test [13] is T3, Caspase-3 (Homo sapiens, UniProt P42574).
T3 sequence (P42574 whole entry): T1 sequence (whole entry)
Nature of the test: Inhibition of caspase 3 in human SK-N-SH cells assessed as accumulation of fluorogenic 7-amino-4-methyl coumarin by fluorometric assay. It is filed as cell-based.

As for `COc1cccc2c1C(=O)c1c(O)c3c(c(O)c1C2=O)C[C@@](O)(C(=O)CO)C[C@@H]3O[C@H]1C[C@H](N)[C@H](O)[C@H](C)O1`, the outcome in test [1], in test [2] and in test [3] was Active.
On to `O=C(NCCCN1CCN(Cc2c(F)cccc2Cl)CC1)c1ccc(Cl)c(Cl)c1`, for which the outcome in [4], in [8], in [9] and in test [11] was Active. Further, the Activity in test [5] came to 50%. For the same compound, the outcome in [6], in test [3], in test [7], in [10] and in test [12] was inactive.
`O=C1Nc2ccc(S(=O)(=O)N3CCCC3CNc3ccccc3)cc2C1=O` (centres undefined): the pIC50 in test [13] was 7.51.

A word on the pIC50: it is −log10 of the IC50, conventionally taken in molar units.
